The target of experiment [1] is T1, RAC-alpha serine/threonine-protein kinase (Homo sapiens, UniProt P31749). The experiment can be described thus: Inhibition of GST-tagged PKB/Akt1 incubated for 5 mins before eNOS substrate and ATP addition measured after 30 mins by kinase assay.
The subject of experiment [2] is OVCAR-8. Put plainly: Decrease in GSK3-beta protein level in human OVCAR8 cells at 20 uM by Western blot analysis. Type of experiment: functional, cell-based. The method, boiled down: (§1)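 OVCAR-8 cells treated, harvested, washed in ice-cold PBS and lysed in immunoprecipitation buffer with NaF, β-glycerophosphate, detergents and PMSF. Debris pelleted at 13,000 rpm for 30 min at 4 °C; protein measured by Bradford. Immunoblots probed for phospho-Akt Ser-473, phospho- and total GSK3, with GAPDH.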

Another experiment deals with PC-3. Put plainly: Antiproliferative activity against human PC3 after 72 hrs by MTT assay. Type of experiment: functional, cell-based. The settings on record: PC-3, 72 h. The essentials: (§2)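 MTT read-out: cells seeded at 4000 per well, attached overnight, exposed to compound over 1.0–100.0 µM for 72 h. MTT solution (5.0 mg/ml) added for a further 4 h at 37 °C, formazan dissolved in DMSO, absorbance at 570 nm. Triplicate wells in three independent experiments; IC50 from dose–effect analysis.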

Experiment [3] has as its system OVCAR-8. The experiment can be described thus: Antiproliferative activity against human OVCAR8 after 72 hrs by MTT assay. Type of experiment: functional, cell-based. Conditions: OVCAR-8, 72 h. The essentials:
as §2

Another experiment concerns HL-60. Put plainly: Antiproliferative activity against human HL60 after 72 hrs by MTT assay. The class given is functional, cell-based. The settings on record: HL-60, 72 h. The essentials:
as §2

Experiment [4] concerns OVCAR-8. Put plainly: Induction of apoptosis in human OVCAR8 cells assessed as apoptotic cells at 20 uM after 72 hrs by Annexin V-FITC/propidium iodide staining-based FACS analysis. The class given is functional. The method, boiled down:
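OVCAR-8 cells (5 × 10^4 cells/ml) cultured in flasks and treated with vehicle or compound. After treatment, cells harvested and washed twice in ice-cold PBS, then stained with Annexin V-FITC/propidium iodide and analysed by flow cytometry.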

The test system of experiment [5] is OVCAR-8. Put plainly: Down regulation of PKB/Akt phosphorylation at Ser-473 in human OVCAR8 cells at 20 uM by Western blot analysis. The class given is functional, cell-based. The method, boiled down: as §1
Experiment [6] relates to OVCAR-8. The experiment can be described thus: Inhibition of PKB/Akt in human OVCAR8 cells assessed as decrease of GSK3-beta phosphorylation at 20 uM after Western blot analysis. Type of experiment: cell-based. The method, boiled down:
as §1

In experiment [7] the target is T1, RAC-alpha serine/threonine-protein kinase. The experiment can be described thus: Inhibition of GST-tagged PKB/Akt1 incubated for 5 mins before eNOS substrate and ATP addition at > 50 uM measured after 30 mins by kinase assay. The method, boiled down:
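HTScan PKB/Akt1 kit: active recombinant GST-Akt1 (4 ng) in kinase buffer (Tris-HCl pH 7.5, MgCl2, β-glycerophosphate, Na3VO4, DTT) preincubated with compound or DMSO vehicle 5 min at room temperature. ATP/substrate cocktail with eNOS substrate added. Reaction stopped with 50 mM EDTA (pH 8.0); activity read per kit instructions. H-89 as positive control.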

Structures are written as SMILES. Active and inactive are the calls of the source. The rule behind the calls is not given here.

T1 sequence (P31749 whole entry): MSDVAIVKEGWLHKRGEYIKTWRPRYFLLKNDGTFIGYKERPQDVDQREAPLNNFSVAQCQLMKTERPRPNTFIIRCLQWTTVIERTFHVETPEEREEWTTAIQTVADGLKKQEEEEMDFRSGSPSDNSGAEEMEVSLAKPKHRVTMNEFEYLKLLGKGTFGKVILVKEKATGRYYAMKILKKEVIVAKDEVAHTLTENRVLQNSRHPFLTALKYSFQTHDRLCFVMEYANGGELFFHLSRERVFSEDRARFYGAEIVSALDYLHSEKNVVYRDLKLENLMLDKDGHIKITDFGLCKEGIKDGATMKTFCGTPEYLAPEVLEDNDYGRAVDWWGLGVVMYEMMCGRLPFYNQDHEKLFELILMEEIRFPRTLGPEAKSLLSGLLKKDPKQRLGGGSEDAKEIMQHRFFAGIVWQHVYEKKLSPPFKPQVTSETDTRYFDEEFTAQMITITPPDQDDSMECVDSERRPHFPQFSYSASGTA

In the case of `CC(C)=CCc1cc(C(=O)/C=C/c2cccc(O)c2)c(O)cc1O`, the IC50 in [1] (read-out: IC50) stood at 85.9 µM.
Same read-out and setting: as for `CC(C)=CCc1c(O)cc2oc(-c3ccc(O)cc3O)cc(=O)c2c1O`, the figure is 54.5 µM.
Consider `O=c1cc(CSc2nnc(O)n2C2Cc3ccccc3C2)c2ccc(O)cc2o1`, for which, in experiment [1], the IC50 result is reported as “Not Active”.
Consider `CC(C)=CCc1c(O)cc(O)c(C(=O)/C=C/c2ccc(O)cc2)c1O` [DEMETHYLXANTHOHUMOL], for which the IC50 in experiment [1] (read-out: IC50) came to 144 µM.
Turning to `CC(C)=CCc1c(O)cc(O)c2c(=O)cc(-c3ccc(O)c(O)c3)oc12`, the result in the experiment with OVCAR-8 [2] was inactive. For the same compound, the IC50 in experiment [1] (read-out: IC50) amounted to 3.9 µM; in the experiment on PC-3, 18.6 µM; with OVCAR-8 [3] it was 16.6 µM; in the experiment with HL-60, 3.31 µM. Further, in the experiment on OVCAR-8 [4], the Activity is 49.11%. Besides, in the experiment on OVCAR-8 [5], the outcome was Active. For the same compound, in the experiment on OVCAR-8 [6], the inhibition entry is “Active”.
`CC(C)=CCc1c(O)cc2oc(-c3ccc(O)c(O)c3)cc(=O)c2c1O`: the result in the experiment with OVCAR-8 [2] was inactive. Moreover, the IC50 is 5.4 µM in [1] (read-out: IC50), 14.6 µM with PC-3, 23.8 µM with OVCAR-8 [3] and 2.5 µM in the experiment on HL-60. Further, the Activity in the experiment with OVCAR-8 [4] was found to be 40.19%. In addition, in the experiment with OVCAR-8 [5], the outcome was Active. Besides, the inhibition result in the experiment with OVCAR-8 [6] is “Active”.
For the compound `Cc1ccc(S(=O)(=O)OC[C@H]2O[C@@H](n3cnc4c(=O)[nH]c(NC(=O)C(C)C)nc43)C[C@H]2O)cc1`, the IC50 entry in experiment [1] is recorded as “Not Active”.
Regarding `CC(=O)Nc1cccc(-n2nnc(SCC(=O)NCc3cccs3)n2)c1`, in [7], the inhibition was found to be 19.6%. Moreover, the IC50 in experiment [1] (read-out: IC50) is above 50 µM.
`CC(C)=CCc1cc2c(=O)cc(-c3ccc(O)cc3O)oc2cc1O`: the IC50 entry in experiment [1] is “Not Active”.

Source of the values: ChEMBL document CHEMBL1914446, “Pharmacophore identification, virtual screening and biological evaluation of prenylated flavonoids derivatives as PKB/Akt1 inhibitors” (Eur J Med Chem, 2011).
